# Reference: ChEMBL document CHEMBL4316659, “Selective Antiproliferative Withanolides from Species in the Genera Eriolarynx and Deprea” (J Nat Prod, 2019)
# What was measured:
# A549 = test: Antiproliferative activity against human A549 cells incubated for 48 hrs by SRB assay; type: functional; conditions: A549, 48 h
# How it was run: (§1)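 Cells kept in RPMI 1640 with 5% FBS and 2 mM L-glutamine at 37 °C under 5% CO2. Seeded at 2500 (A549, HBL-100, HeLa, SW1573) or 5000 (T-47D, WiDr, BJ-hTERT) cells/well and left 24 h. Compounds added as serial dilutions (0.01−100 μM) for 48 h. SRB staining read at 530 and 620 nm. GI50 calculated by NCI formulas. Mean of at least two independent experiments ± SD.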
# HBL-100 = test: Antiproliferative activity against human HBL100 cells incubated for 48 hrs by SRB assay; type: functional; conditions: HBL-100, 48 h; how it was run: as §1
# HeLa = test: Antiproliferative activity against human HeLa cells incubated for 48 hrs by SRB assay; type: functional; how it was run: as §1
# SW1573 [1] = test: Antiproliferative activity against human SW1573 cells incubated for 48 hrs by SRB assay; type: functional; conditions: SW1573, 48 h; how it was run: as §1
# T47D = test: Antiproliferative activity against human T47D cells incubated for 48 hrs by SRB assay; type: functional; how it was run: as §1
# WiDr = test: Antiproliferative activity against human WiDr cells incubated for 48 hrs by SRB assay; type: functional; how it was run: as §1
# [2] = Antiproliferative activity against human hTERT-BJ cells incubated for 48 hrs by SRB assay; type: cell-based; how it was run: as §1
# [3] = Ratio of GI50 for antiproliferative activity against human hTERT-BJ cells incubated for 48 hrs by SRB assay to GI50 for antiproliferative activity against human A549 cells incubated for 48 hrs by SRB assay
# How it was run: (§2)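 Selectivity is GI50 in the nontumor BJ-hTERT fibroblasts divided by GI50 in each tumor line. All values come from the same 48 h SRB assay, with 0.01−100 μM serial dilutions.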
# [4] = Ratio of GI50 for antiproliferative activity against human hTERT-BJ cells incubated for 48 hrs by SRB assay to GI50 for antiproliferative activity against human HBL100 cells incubated for 48 hrs by SRB assay; how it was run: as §2
# [5] = Ratio of GI50 for antiproliferative activity against human hTERT-BJ cells incubated for 48 hrs by SRB assay to GI50 for antiproliferative activity against human HeLa cells incubated for 48 hrs by SRB assay; type: toxicity, cell-based; conditions: hTERT-BJ cells versus HeLa cells, read-out: RatioGI50; how it was run: as §2
# [6] = Ratio of GI50 for antiproliferative activity against human hTERT-BJ cells incubated for 48 hrs by SRB assay to GI50 for antiproliferative activity against human SW1573 cells incubated for 48 hrs by SRB assay; type: toxicity, cell-based; conditions: hTERT-BJ cells versus SW1573 cells, read-out: RatioGI50; how it was run: as §2
# [7] = Ratio of GI50 for antiproliferative activity against human hTERT-BJ cells incubated for 48 hrs by SRB assay to GI50 for antiproliferative activity against human T47D cells incubated for 48 hrs by SRB assay; type: toxicity, cell-based; conditions: hTERT-BJ cells versus T47D cells, read-out: RatioGI50; how it was run: as §2
# [8] = Ratio of GI50 for antiproliferative activity against human hTERT-BJ cells incubated for 48 hrs by SRB assay to GI50 for antiproliferative activity against human WiDr cells incubated for 48 hrs by SRB assay; type: toxicity, cell-based; conditions: hTERT-BJ cells versus WiDr cells, read-out: RatioGI50; how it was run: as §2
# SW1573 [9] = test: Antiproliferative activity against human SW1573 cells incubated for 48 hrs in absence of P-gp and CYP3A4/5 inhibitor verapamil by SRB assay; type: functional; conditions: SW1573, 48 h
# How it was run: (§3)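 Wild-type SW1573 (2500 cells/well) and P-gp-overexpressing SW1573/Pgp (5000 cells/well) in RPMI 1640 with 5% FBS. Seeded 24 h, then exposed 48 h to serial dilutions (0.01−100 μM) with or without 10 μM verapamil (final) in the medium. Paclitaxel and vinblastine were reference drugs. SRB read at 530/620 nm. GI50 by NCI formulas, mean of at least two independent experiments ± SD.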
# SW1573 [10] = test: Antiproliferative activity against human SW1573 cells over-expressing P-gp incubated for 48 hrs in absence of P-gp and CYP3A4/5 inhibitor verapamil by SRB assay; type: functional; conditions: SW1573, 48 h; how it was run: as §3
# SW1573 [11] = test: (§4) Resistance factor, ratio of GI50 for Antiproliferative activity against human SW1573 cells over-expressing P-gp incubated for 48 hrs in absence of P-gp and CYP3A4/5 inhibitor verapamil by SRB assay to GI50 for antiproliferative activity against human SW1573 cells incubated for 48 hrs in absence of P-gp and CYP3A4/5 inhibitor verapamil by SRB assay; type: functional
# How it was run: (§5)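 Resistance factor is GI50 in SW1573/Pgp divided by GI50 in wild-type SW1573. Both come from 48 h SRB assays, run with 10 μM verapamil (final) or without it.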
# SW1573 [12] = test: Antiproliferative activity against human SW1573 cells incubated for 48 hrs in presence of P-gp and CYP3A4/5 inhibitor verapamil by SRB assay; type: functional; conditions: SW1573, 48 h; how it was run: as §3
# SW1573 [13] = test: Antiproliferative activity against human SW1573 cells over-expressing P-gp incubated for 48 hrs in presence of P-gp and CYP3A4/5 inhibitor verapamil by SRB assay; type: functional; conditions: SW1573, 48 h; how it was run: as §3
# SW1573 [14] = test: as §4, with “presence” for “absence”; type: functional; how it was run: as §5
GI50 (A549),GI50 (HeLa),GI50 (SW1573 [1]),GI50 (T47D),GI50 (SW1573 [9]),GI50 (SW1573 [10]),GI50 (SW1573 [12]),GI50 (SW1573 [13]),Compound,GI50 (HBL-100),GI50 (WiDr),GI50 at 48 h [2],RatioGI50 [3],RatioGI50 [4],selectivity ratio at 48 h [5],selectivity ratio at 48 h [6],selectivity ratio at 48 h [7],selectivity ratio at 48 h [8],RatioGI50 (SW1573 [11]),RatioGI50 (SW1573 [14])
3.1 µM,3.2 µM,3.3 µM,3.9 µM,3 µM,3.3 µM,3.5 µM,2.3 µM,CO[C@H]1O[C@@](C)([C@H]2CC(C)=C(C)C(=O)O2)[C@H]2CC[C@H]3[C@@H]4[C@@H](O)C=C5[C@@H](O)C=CC(=O)[C@]5(C)[C@H]4CC[C@]123,3.6 µM,> 10 µM,> 10 µM,2 - 10,2 - 10,2 to 10,2 to 10,2 to 10,2 to 10,1.1,0.7
> 10 µM,5.3 µM,4.1 µM,> 10 µM,3.4 µM,3.2 µM,4.2 µM,3.2 µM,CC1=C(C)C(=O)O[C@@H]([C@](C)(O)[C@H]2CC[C@H]3[C@@H]4[C@@H](O)C=C5[C@@H](O)C=CC(=O)[C@]5(C)[C@H]4CC[C@]23C)C1,4.8 µM,> 10 µM,> 10 µM,2 - 10,2 - 10,2 to 10,2 to 10,2 to 10,2 to 10,0.9,0.8
